pIC50: −log10 of the molar value.
Experiments:
[1] = Bio-transformation in human liver microsomes at 25 uM after 30 mins by LC-MS analysis; assay type: ADME; details: read-out: Drug metabolism
Summary of the method: (§1)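 Test compound at 25 µM with pooled human liver microsomes (0.5 mg/mL total protein) in 0.1 M sodium phosphate, pH 7.4. An NADPH-regenerating system was included (1.25 mM NADP+, 3.3 mM glucose-6-phosphate, 3.3 mM MgCl2). Reaction was started with glucose-6-phosphate dehydrogenase (1 unit/mL final). Parent remaining at various time points was measured by LC-MS. Half-life assumed first-order decay; values from one experiment.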

[2] = tested on: Plasmodium falciparum; assay: Antiplasmodial activity against mefloquine-resistant Plasmodium falciparum D6 assessed as inhibition of [3H]-hypoxanthine uptake after 48 hrs by liquid scintillation counting analysis; assay type: functional, organism-based
Summary of the method: (§2)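 IC50 from inhibition of [3H]hypoxanthine uptake by P. falciparum W2 or D6 parasites. Values come from a single experiment.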

[3] = tested on: Plasmodium falciparum; assay: Antiplasmodial activity against chloroquine, quinine and pyrimethamine-resistant Plasmodium falciparum W2 assessed as inhibition of [3H]-hypoxanthine uptake after 48 hrs by liquid scintillation counting analysis; assay type: functional, organism-based; summary of the method: as §2
[4] = tested on: Plasmodium falciparum; assay: Resistant index, ratio of IC50 for chloroquine, quinine and pyrimethamine-resistant Plasmodium falciparum W2 to IC50 for mefloquine-resistant Plasmodium falciparum D6; assay type: functional
Summary of the method: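 Index is W2 IC50 divided by D6 IC50. Each IC50 is from inhibition of [3H]hypoxanthine uptake in a single experiment.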

[5] = Half life in human liver microsomes at 25 uM by LC-MS analysis; assay type: ADME; summary of the method: as §1
[6] = Half life in mouse liver microsomes at 25 uM by LC-MS analysis; assay type: ADME

| metabolised at 0.5 h, 25 µM [1] [%] | Compound | pIC50 [2] | pIC50 [3] | Ratio IC50 [4] | half-life at 25 µM [5] [min] | half-life at 25 µM [6] [min] |
| --- | --- | --- | --- | --- | --- | --- |
| 100 | O=C(/C=C/c1cnc2ccccc2c1)c1cc(Cl)ccc1Cl | – | – | – | – | – |
| 100 | O=C(/C=C/c1ccnc2ccccc12)c1ccc(Cl)c(Cl)c1 | – | – | – | – | – |
| – | CCOC(C(=O)Nc1ccc(Cl)cc1Cl)c1cnc2ccccc2c1 (stereo not drawn) | 5.35 | 5.70 | 0.43 | > 60 | > 60 |
| – | CCOC(C(=O)Nc1cccc2ncccc12)c1ccc(Cl)c(Cl)c1 (stereo not drawn) | < 4.57 | < 4.57 | – | – | – |
| – | CCOC(C(=O)Nc1ccc2ncccc2c1)c1ccc(Cl)cc1Cl (stereo not drawn) | 4.82 | 4.85 | 0.92 | – | – |
| – | CCOC(C(=O)Nc1ccnc2ccccc12)c1ccc(Cl)cc1Cl (stereo not drawn) | 4.85 | 4.82 | 1 | – | – |
| – | CCOC(C(=O)Nc1cc(Cl)ccc1Cl)c1ccnc2ccccc12 (stereo not drawn) | 4.85 | 4.82 | 1 | – | – |
| – | CCOC(C(=O)Nc1cnc2ccccc2c1)c1ccc(Cl)c(Cl)c1 (stereo not drawn) | 4.89 | 5.23 | – | – | – |
| – | CCOC(C(=O)Nc1ccc(Cl)c(Cl)c1)c1ccnc2ccccc12 (stereo not drawn) | 4.82 | 4.92 | 0.8 | – | – |
| – | CCOC(C(=O)Nc1ccnc2ccccc12)c1cc(Cl)ccc1Cl (stereo not drawn) | 4.92 | 4.85 | 1.2 | – | – |
| – | CCOC(C(=O)Nc1cccc2cccnc12)c1ccc(Cl)c(Cl)c1 (stereo not drawn) | 4.70 | 4.80 | 0.84 | – | – |
| – | CCOC(C(=O)Nc1cccc2ncccc12)c1ccc(Cl)cc1Cl (stereo not drawn) | < 4.57 | < 4.57 | – | – | – |
| – | CCOC(C(=O)Nc1ccc(Cl)c(Cl)c1)c1cnc2ccccc2c1 (stereo not drawn) | 4.74 | 4.89 | 0.71 | – | – |
| – | CCOC(C(=O)Nc1ccc2ccccc2n1)c1ccc(Cl)c(Cl)c1 (stereo not drawn) | 4.72 | 4.82 | 0.76 | – | – |
| – | CCOC(C(=O)Nc1cccc2cccnc12)c1cc(Cl)ccc1Cl (stereo not drawn) | 4.85 | < 4.57 | – | – | – |
| – | CCOC(C(=O)Nc1ccc2ccccc2n1)c1ccc(Cl)cc1Cl (stereo not drawn) | 4.82 | 4.85 | 0.88 | – | – |
| – | CCOC(C(=O)Nc1cnc2ccccc2c1)c1ccc(Cl)cc1Cl (stereo not drawn) | 5.01 | 4.57 | 2.7 | – | – |
| – | CCOC(C(=O)Nc1cc(Cl)ccc1Cl)c1cnc2ccccc2c1 (stereo not drawn) | 4.85 | 4.85 | 1.1 | – | – |
| – | CCOC(C(=O)Nc1ccnc2ccccc12)c1ccc(Cl)c(Cl)c1 (stereo not drawn) | 5.49 | 5.77 | 0.53 | 27 | 30 |
| – | CCOC(C(=O)Nc1cccc2ncccc12)c1cc(Cl)ccc1Cl (stereo not drawn) | 4.96 | 4.82 | 1.4 | – | – |
| – | CCOC(C(=O)Nc1ccc2ncccc2c1)c1ccc(Cl)c(Cl)c1 (stereo not drawn) | 5.11 | 5.04 | – | – | – |
| – | CCOC(C(=O)Nc1ccc2ncccc2c1)c1cc(Cl)ccc1Cl (stereo not drawn) | < 4.77 | < 4.77 | – | – | – |
| – | CCOC(C(=O)Nc1cccc2cccnc12)c1ccc(Cl)cc1Cl (stereo not drawn) | < 4.57 | < 4.57 | – | – | – |
| – | CCOC(C(=O)Nc1ccc2ccccc2n1)c1cc(Cl)ccc1Cl (stereo not drawn) | 4.72 | < 4.57 | – | – | – |
| – | CCOC(C(=O)Nc1ccc(Cl)cc1Cl)c1ccnc2ccccc12 (stereo not drawn) | 5.16 | 5.74 | 0.26 | > 60 | > 60 |
| – | CCOC(C(=O)Nc1cnc2ccccc2c1)c1cc(Cl)ccc1Cl (stereo not drawn) | 5.17 | 5.02 | 1.4 | 27 | 9 |
| 100 | O=C(/C=C/c1ccnc2ccccc12)c1cc(Cl)ccc1Cl | – | – | – | – | – |

| Compound | metabolised at 0.5 h, 25 µM [1] [%] | pIC50 [2] | pIC50 [3] | Ratio IC50 [4] | half-life at 25 µM [5] [min] | half-life at 25 µM [6] [min] |
| --- | --- | --- | --- | --- | --- | --- |
| CCOC(C(=O)Nc1ccc(Cl)cc1)c1ccc(Cl)cc1 (stereo not drawn) | 0 | 5.14 | 4.96 | 1.5 | – | – |
| O=C(/C=C/c1ccc(Cl)cc1)c1ccc(Cl)cc1 [4',4-DICHLOROCHALCONE] | 85 | 5.59 | 5.28 | 2 | – | – |

Source: ChEMBL document CHEMBL3751754, “In vitro efficacy of 2,N-bisarylated 2-ethoxyacetamides against Plasmodium falciparum” (Bioorg Med Chem Lett, 2016)
